For 16 compounds, IC50 and logP results are on record in ChEMBL document CHEMBL1806428, “Design and synthesis of spiro derivatives of parthenin as novel anti-cancer agents” (Eur J Med Chem, 2011).

One data set relates to PC-3. Briefly: Cytotoxicity against human PC3 cells assessed as cell growth after 48 hrs by sulforhodamine B assay. The format is functional, cell-based. In short, it runs like this:
(§1)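 Log-phase cells seeded at 10^4/well and allowed to attach for 24 h at 37 °C, 5% CO2. Exposed for 48 h to 0.1–100 (1:10 serial dilutions), four replicate wells per condition. Fixed with cold 50% TCA for 1 h at 4 °C, stained with sulforhodamine B, dye dissolved in Tris, OD read at 540 nm. Blank-subtracted growth expressed relative to untreated cells (100%); IC50 reported.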
(In SRB staining, fixed cells bind dye roughly in proportion to their protein.)

The next data set deals with DU-145. Briefly: Cytotoxicity against human DU145 cells assessed as cell growth after 48 hrs by sulforhodamine B assay. The class given is functional, cell-based. In short, it runs like this:
as §1

Another data set relates to SW-620. Description: Cytotoxicity against human SW620 cells assessed as cell growth after 48 hrs by sulforhodamine B assay. The format is functional, cell-based. In short, it runs like this: as §1
Data set [1] in a line: Partition coefficient, log P of the compound. To be noted: octanol/water. The format is physicochemical.

For orientation: IC50 means the concentration that gives 50% inhibition. One may read the logP as a log measure of how a compound divides between an organic and an aqueous phase. Read a high logP as a more lipophilic compound.

For the compound `C[C@H]1CC[C@@H]2[C@@H](OC(=O)[C@]23CC(c2c(F)cccc2F)N(c2ccccc2)O3)[C@]2(C)C(=O)C=C[C@@]12O` (stereo not given in full), the IC50 turned out to be 2.5 µM in the data set on PC-3 (Homo sapiens, PC-3, 48 h); 2.3 µM with PC-3 (pc-3); 12 µM in the data set on DU-145 (Homo sapiens, DU-145, 48 h); 9 µM with DU-145 (du-145); 5 µM in the data set on SW-620 (Homo sapiens, SW-620, 48 h); 7.2 µM in the data set with SW-620 (sw-620).

Compound `COc1ccc(C2C[C@@]3(ON2c2ccccc2)C(=O)O[C@@H]2[C@H]3CC[C@H](C)[C@]3(O)C=CC(=O)[C@@]23C)cc1` (mixture of isomers) displayed a logP in data set [1] of 3.25.

As to `C[C@H]1CC[C@@H]2[C@@H](OC(=O)[C@]23CC(c2ccccc2)N(c2ccccc2)O3)[C@]2(C)C(=O)C=C[C@@]12O` (stereo not given in full), the IC50 with PC-3 (Homo sapiens, PC-3, 48 h) was determined as 5.7 µM; with PC-3 (pc-3) it was 9 µM; in the data set on DU-145 (Homo sapiens, DU-145, 48 h) it was 5.6 µM; with DU-145 (du-145), 6.5 µM; with SW-620 (Homo sapiens, SW-620, 48 h), 5.3 µM; in the data set on SW-620 (sw-620), 6 µM.

The compound `C[C@H]1CC[C@@H]2[C@@H](OC(=O)[C@]23CC(c2ccccc2F)N(c2ccccc2)O3)[C@]2(C)C(=O)C=C[C@@]12O` (mixture of isomers) registered a logP in data set [1] of 3.35.

In turn, `COc1ccc(C2C[C@@]3(ON2c2ccccc2)C(=O)O[C@@H]2[C@H]3CC[C@H](C)[C@]3(O)C=CC(=O)[C@@]23C)cc1Br` (mixture of isomers) registered a logP in data set [1] of 3.98.

Turning to `COc1ccc(C2C[C@@]3(ON2c2ccccc2)C(=O)O[C@@H]2[C@H]3CC[C@H](C)[C@]3(O)C=CC(=O)[C@@]23C)cc1Br` (stereo not given in full), the IC50 was determined as 5.7 µM in the data set with PC-3 (Homo sapiens, PC-3, 48 h); 8.1 µM in the data set on PC-3 (pc-3); 6.3 µM in the data set with DU-145 (Homo sapiens, DU-145, 48 h); 5.4 µM with DU-145 (du-145); 6.8 µM with SW-620 (Homo sapiens, SW-620, 48 h); 9 µM with SW-620 (sw-620).

Take `C[C@H]1CC[C@@H]2[C@@H](OC(=O)[C@]23CC(c2ccccc2)N(c2ccccc2)O3)[C@]2(C)C(=O)C=C[C@@]12O` (mixture of isomers): the logP in data set [1] is 3.19.

For `C[C@H]1CC[C@@H]2[C@@H](OC(=O)[C@]23CC(c2cccc(Cl)c2)N(c2ccccc2)O3)[C@]2(C)C(=O)C=C[C@@]12O` (stereo not given in full), the IC50 stood at 8.2 µM with PC-3 (Homo sapiens, PC-3, 48 h); 12 µM in the data set with PC-3 (pc-3); 7.4 µM in the data set with DU-145 (Homo sapiens, DU-145, 48 h); 6 µM in the data set on DU-145 (du-145); 6.1 µM in the data set on SW-620 (Homo sapiens, SW-620, 48 h); 10.5 µM in the data set on SW-620 (sw-620).

As to `COc1cccc(C2C[C@@]3(ON2c2ccccc2)C(=O)O[C@@H]2[C@H]3CC[C@H](C)[C@]3(O)C=CC(=O)[C@@]23C)c1` (stereo not given in full), the IC50 in the data set on PC-3 (Homo sapiens, PC-3, 48 h) was determined as 12 µM; in the data set with PC-3 (pc-3), 9 µM; in the data set with DU-145 (Homo sapiens, DU-145, 48 h), 10 µM; in the data set with DU-145 (du-145) it was 11 µM; with SW-620 (Homo sapiens, SW-620, 48 h) it was 7.5 µM; in the data set on SW-620 (sw-620) it was 6.6 µM.

The compound `C[C@H]1CC[C@@H]2[C@@H](OC(=O)[C@]23CC(c2ccc(F)cc2)N(c2ccccc2)O3)[C@]2(C)C(=O)C=C[C@@]12O` (mixture of isomers) came in with a logP in data set [1] of 3.35.

`C[C@H]1CC[C@@H]2[C@@H](OC(=O)[C@]23CC(c2ccc([N+](=O)[O-])cc2)N(c2ccccc2)O3)[C@]2(C)C(=O)C=C[C@@]12O` (mixture of isomers): in data set [1], the logP came out at 3.15.

With `Cc1ccccc1C1C[C@@]2(ON1c1ccccc1)C(=O)O[C@@H]1[C@H]2CC[C@H](C)[C@]2(O)C=CC(=O)[C@@]12C` (mixture of isomers), in data set [1], the log partition coefficient (logP) was determined as 3.64.

Consider `C[C@H]1CC[C@@H]2[C@@H](OC(=O)[C@]23CC(c2ccc(C#N)cc2)N(c2ccccc2)O3)[C@]2(C)C(=O)C=C[C@@]12O` (mixture of isomers), for which the logP in data set [1] worked out at 2.94.

As for `C[C@H]1CC[C@@H]2[C@@H](OC(=O)[C@]23CC(c2c(Cl)cccc2Cl)N(c2ccccc2)O3)[C@]2(C)C(=O)C=C[C@@]12O` (stereo not given in full), the IC50 in the data set with PC-3 (Homo sapiens, PC-3, 48 h) is 2.4 µM; with PC-3 (pc-3), 4.2 µM; with DU-145 (Homo sapiens, DU-145, 48 h), 9 µM; in the data set with DU-145 (du-145), 6.3 µM; in the data set with SW-620 (Homo sapiens, SW-620, 48 h), 3 µM; with SW-620 (sw-620), 5 µM.

In data set [1], `C[C@H]1CC[C@@H]2[C@@H](OC(=O)[C@]23CC(c2ccc(Br)cc2)N(c2ccccc2)O3)[C@]2(C)C(=O)C=C[C@@]12O` (mixture of isomers) yielded a logP of 4.

`Cc1ccccc1C1C[C@@]2(ON1c1ccccc1)C(=O)O[C@@H]1[C@H]2CC[C@H](C)[C@]2(O)C=CC(=O)[C@@]12C` (stereo not given in full): the IC50 turned out to be 15 µM in the data set with PC-3 (Homo sapiens, PC-3, 48 h); 4.5 µM in the data set on DU-145 (Homo sapiens, DU-145, 48 h); 5.1 µM in the data set on DU-145 (du-145); 12 µM in the data set on SW-620 (Homo sapiens, SW-620, 48 h); 9 µM with SW-620 (sw-620).
